From PubChem BioAssay
The list is not random: actives were taken first. Their share in the collection is about 1%.
Lipid droplet – inhibitors of hepatocyte lipid droplet formation, primary screen, imaging, high-throughput imaging, BODIPY stain; AML12 mouse hepatocytes, oleate lipid droplets; inhibition, % at 6.5 µM; 240,000 compounds, 0.4% hits; AID 1656, 2009;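 active = lipid droplet intensity inhibited by at least 50%, with more than 500 cells counted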
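Material – AML12 mouse liver cells · Also added – oleate loading, 100 µM · Compound dosing – 6.5 µM single-point dosing · Times – overnight treatment with compound plus oleate · Measured by – fluorescence imaging, 20x objective, two fields per well · Read-out – percent inhibition of filter-corrected integrated lipid droplet intensity per well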
CTSL1 counter – Fasciola hepatica cathepsin L1 inhibitors, primary screen, counter-screen for PFM18AAP inhibitor project, biochemical, QFRET, fluorogenic peptide substrate. recombinant F. hepatica cathepsin L1, Z-Leu-Arg-MCA fluorescence. inhibition, % at 5.96 µM. 300,000 compounds, 0.49% hits. AID 1906, 2009;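 active = inhibition above the mean of all tested compounds plus 3 SD, set per screening campaign, cut at about 17% in these data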
p-CIP stab down – p/CIP-EGFP fusion destabilizers, primary screen, fluorescence, F442A cells. Q05BA5. 16 h. decrease of EGFP signal, % at 10 µM. 290,000 compounds, 0.01% hits. AID 1984, 2009;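 active = EGFP signal decrease of at least 30% at 10 µM or well 3 SD below plate mean, unless failing retest; inactive = the rest, including hits failing retest or dose response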
Target sequence (Q05BA5 1-1403): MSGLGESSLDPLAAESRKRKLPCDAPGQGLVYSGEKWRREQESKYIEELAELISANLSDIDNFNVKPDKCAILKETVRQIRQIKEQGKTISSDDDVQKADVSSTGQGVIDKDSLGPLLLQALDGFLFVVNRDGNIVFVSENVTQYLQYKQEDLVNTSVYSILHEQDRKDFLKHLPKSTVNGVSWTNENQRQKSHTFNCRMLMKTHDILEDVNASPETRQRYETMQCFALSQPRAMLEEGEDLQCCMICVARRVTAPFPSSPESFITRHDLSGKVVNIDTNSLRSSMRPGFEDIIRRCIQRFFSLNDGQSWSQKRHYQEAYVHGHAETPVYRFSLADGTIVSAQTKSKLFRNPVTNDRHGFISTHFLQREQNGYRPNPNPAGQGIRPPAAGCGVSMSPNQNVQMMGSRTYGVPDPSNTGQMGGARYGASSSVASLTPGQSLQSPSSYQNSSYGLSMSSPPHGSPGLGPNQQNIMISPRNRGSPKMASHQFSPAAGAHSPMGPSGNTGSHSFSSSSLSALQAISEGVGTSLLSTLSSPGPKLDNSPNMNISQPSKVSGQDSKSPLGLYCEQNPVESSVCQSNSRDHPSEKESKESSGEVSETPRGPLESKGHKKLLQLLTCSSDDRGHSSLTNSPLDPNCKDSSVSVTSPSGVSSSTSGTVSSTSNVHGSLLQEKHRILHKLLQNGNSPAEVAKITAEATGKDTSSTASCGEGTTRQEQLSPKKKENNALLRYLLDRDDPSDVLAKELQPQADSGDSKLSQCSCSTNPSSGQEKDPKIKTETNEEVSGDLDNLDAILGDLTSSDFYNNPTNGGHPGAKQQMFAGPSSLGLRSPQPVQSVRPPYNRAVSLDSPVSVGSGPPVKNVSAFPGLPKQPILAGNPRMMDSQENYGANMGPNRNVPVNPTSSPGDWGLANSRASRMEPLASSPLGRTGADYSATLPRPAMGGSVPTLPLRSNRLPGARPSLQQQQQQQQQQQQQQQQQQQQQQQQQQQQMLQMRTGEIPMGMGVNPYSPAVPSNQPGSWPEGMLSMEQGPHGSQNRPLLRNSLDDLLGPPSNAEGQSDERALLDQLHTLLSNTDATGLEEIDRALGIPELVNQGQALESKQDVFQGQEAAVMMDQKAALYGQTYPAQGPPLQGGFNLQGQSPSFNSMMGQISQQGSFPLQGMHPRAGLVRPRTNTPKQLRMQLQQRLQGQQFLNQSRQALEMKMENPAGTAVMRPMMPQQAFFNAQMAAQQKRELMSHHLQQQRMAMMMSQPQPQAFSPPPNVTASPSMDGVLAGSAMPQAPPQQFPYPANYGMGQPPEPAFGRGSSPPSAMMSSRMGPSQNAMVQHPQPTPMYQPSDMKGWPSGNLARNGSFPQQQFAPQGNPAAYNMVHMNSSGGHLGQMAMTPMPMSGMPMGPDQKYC
Arrestin-AP2 inh – inhibitors of beta-arrestin/AP2 binding, primary screen, biochemical, GPCR trafficking, flow cytometry; FITC-arrestin peptide / GST-AP2 beads; AP2 beta2 appendage carries R879A mutation; inhibition, % at 10 µM; 340,000 compounds, 0.31% hits; beta-arrestin 1 C-terminal peptide binding to AP2 beta2-adaptin appendage (human);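 active = inhibition above a set limit, near 3 SD of compounds lacking own fluorescence, cut at about 54% in these data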
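System: GST-AP2 R879A glutathione beads; medium: PBS, Tween 20 0.05%, BSA 0.1%; reagent: fluorescein-tagged arrestin peptide at 50 nM final; schedule: pre-incubation 12 min, peptide binding 1 h, room temperature; detection: flow cytometry, FL1 (488/535 nm); read-out: inhibition as reduced fluorescein signal on beads, percent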
Large screens that a line does not name were inactive; ! = a repeat was not active.

Cc1oc(-c2cccc(Cl)c2)nc1CS(=O)(=O)CC(=O)NCCN1CCOCC1	none
CCCCN(C(=S)Nc1ccccc1)C1CCS(=O)(=O)C1 (stereo not drawn)	CTSL1 counter 18 (no result: Lipid droplet)
O=C(O)c1c2c(nc3ccc(S(=O)(=O)N4CCC(C(=O)NCc5ccc(Cl)cc5)CC4)cc13)CCCC2	CTSL1 counter 20
Cc1ccc(/C=C2/SC(=S)N(C3CCCCC3)C2=O)o1	Arrestin-AP2 inh 62
CCN(CC)CCNC(CC(=O)Nc1ccc(Cl)cc1Cl)C(=O)O (stereo not drawn)	Lipid droplet 63
Cc1ccnc(N/C=C(/NC(=O)c2ccccc2)C(=O)N/N=C\c2ccc(Cl)cc2)n1	CTSL1 counter 17
CCCCN(C)C(=O)c1nc2ccccn2c1CNC1CCC1	none
Cc1nnc(N/N=C/c2ccccc2O)n1N	CTSL1 counter 20
Cc1ccc(NC(=O)Cn2cc(C(=O)C3CC3)c3ccccc32)cc1	none
CCCCOc1ccc(S(=O)(=O)N2CCCCC2)cc1	none
COc1cc(N2CCCC2)c(OC)cc1/C=C(/C#N)c1ccc(Br)cc1	none
O=C(CCl)NCc1c(Cl)cccc1-n1cccc1	CTSL1 counter 17 (no result: Lipid droplet)
CC1CCCN(C(=O)COC(=O)Cc2ccc(Cl)cc2)C1 (stereo not drawn)	none
O=C(NN=c1c(=O)c2ccccc2c1=O)c1ccccc1	CTSL1 counter 61 (no result: Lipid droplet)
CC(C)C[C@H](NC(=O)C1CC(=O)N(c2ccc3c(c2)OCO3)C1)C(=O)NCc1ccco1 (stereo partly drawn)	CTSL1 counter 27
CCOC(=O)CN(C#N)c1nc(N(C)C)nc(N(C)C)n1	CTSL1 counter 54
COc1ccc(/C=C(\NC(=O)c2cccs2)C(=O)Nc2ccc(C)cc2)cc1OC	none
CC(C)C(C(=O)C=[N+]=[N-])N1C(=O)c2ccccc2C1=O (stereo not drawn)	CTSL1 counter 21 (no result: Lipid droplet)
CC(C)(C)c1ccc(S(=O)(=O)/N=C2\C=C(NS(=O)(=O)c3ccccc3)C(=O)c3ccccc32)cc1	none
O=C(/C=C/c1ccoc1)c1ccccc1O	none
CCSc1nnc(NC(=O)C2CCN(C(=O)c3ccc(F)cc3)CC2)s1	none (no result: Lipid droplet, CTSL1 counter, p-CIP stab down)
Cc1c(NC(=O)C(C)OC(=O)c2ccc([N+](=O)[O-])s2)c(=O)n(-c2ccccc2)n1C (stereo not drawn)	CTSL1 counter 28
CC(=O)N(c1ccccc1C)C1CCCC1	none
C=C(C)Cc1c(C)nc(-c2ccccc2)[nH]c1=O	CTSL1 counter 26
O=C(CN1CCN(c2ccccc2F)CC1)NCc1ccc(Cl)cc1	none
O=c1ccc(-c2ccc(S(=O)(=O)Nc3cccc([N+](=O)[O-])c3)s2)n[nH]1	CTSL1 counter 21
Cc1onc(C(=O)N2CCC(C(N)=O)CC2)c1-c1ccccc1Cl	none (no result: Lipid droplet)
COc1cccc(/C=N/NC(N)=S)c1OCc1cccc(Cl)c1	CTSL1 counter 17
COc1ccc(NC(=O)C2C3C=CC4(O3)C2C(=O)N(CCN2CCCCC2)C4C(=O)NC2CCCCC2)cc1 (stereo not drawn)	CTSL1 counter 40
CCCCS(=O)(=O)/C=C\C=C/S(=O)(=O)CCCC	CTSL1 counter 64
O=C(Nc1nc2c(s1)CCCC2)Oc1ccccc1	CTSL1 counter 28
Cc1ccc(C)c(N=Cc2ccc(-c3ccc([N+](=O)[O-])cc3)o2)c1	none
Cc1ccc(S(=O)(=O)/N=C2/C=C(Sc3ncn[nH]3)C(=O)c3ccccc32)c(C)c1	CTSL1 counter 103 (no result: Arrestin-AP2 inh)
COC(=O)C(C(=O)NCC1CCCO1)C1CCCCCC1 (stereo not drawn)	none
COc1ccc(-c2noc(CN(C)Cc3ccccc3)n2)cc1	none
COc1cc(NCCCC(C)N)c2ncccc2c1 (stereo not drawn)	none (no result: Lipid droplet, CTSL1 counter, p-CIP stab down)
COc1cc(/C=N/Nc2nc(C)cc(C)n2)ccc1OC(=O)c1ccco1	none
O=C(NC1CCCC1)C(c1ccc(Cl)cc1)N(Cc1ccc(F)cc1)C(=O)CCl (stereo not drawn)	CTSL1 counter 36
Cc1oc(-c2cccc(Cl)c2)nc1CS(=O)(=O)CC(=O)NCCN1CCCC1	CTSL1 counter 90
O=C1S/C(=C/c2ccc(N3CCOCC3)o2)C(=O)N1Cc1c(F)cccc1Cl	CTSL1 counter 49
CCc1cc[n+](C2=C([O-])c3ccccc3C(=O)/C2=N\S(=O)(=O)c2cccs2)cc1	CTSL1 counter 20
O=C1S/C(=C\c2ccc(N3CCOCC3)o2)C(=O)N1Cc1c(F)cccc1Cl	none (no result: Lipid droplet)
CCOC(=O)c1c(S(=O)(=O)NCC2CCN(Cc3cccc(F)c3)CC2)c(C)n(C)c1C	CTSL1 counter 44
CC(=O)Nc1ccc(NS(=O)(=O)c2cccc3nonc23)cc1	CTSL1 counter 17
O=C(NCc1ccco1)/C(=C/c1ccccc1)NC(=O)c1ccco1	none
CC(C)C1Oc2ccccc2C(=O)N(CC(=O)c2ccc3c(c2)OCCO3)C1=O (stereo not drawn)	none
O=S(=O)(c1ccc(Br)cc1)N1CCN=C1SCc1cccc(F)c1	none
Nc1ccc(C(=O)O)cc1	none (no result: Lipid droplet, p-CIP stab down)
Cc1ccc(S(=O)(=O)/N=C2/C=C(Sc3ncn[nH]3)C(=O)c3ccccc32)cc1	CTSL1 counter 107
Clc1ccc(-c2cnc3ccccc3n2)cc1	none
CCCCc1c(O)nc(SCC(=O)c2ccccc2)n(-c2ccccc2C)c1=O	none
Clc1ccc(Cl)c(OCc2cc(-c3ccccc3Cl)on2)c1	CTSL1 counter 19 (no result: Lipid droplet)
COc1cccc(-c2cc(C(=O)Nc3ccncc3)c3ccccc3n2)c1	none
CC(C)COC(=O)c1ccc2c(c1O)C(=O)c1ccccc1C2=O	CTSL1 counter 24
O=C(NN1C(=O)/C(=C/c2ccc(O)c(O)c2)SC1=S)c1ccccc1	CTSL1 counter 34
Cc1cccc(NC(=O)C2CCN(S(=O)(=O)c3ccc4ccccc4c3)CC2)n1	none (no result: Lipid droplet, p-CIP stab down)
COc1ccc(C(=O)NCCNc2nc3c(C)cccc3cc2C#N)cc1OC	none
O=C(Oc1oc(-c2ccco2)nc1C=Nc1ccccc1)c1ccco1	CTSL1 counter 20
COc1ccc(N2C(=NC(=O)CCCc3ccccc3)SC3CS(=O)(=O)CC32)cc1 (stereo not drawn)	none
Cc1ccc(S(=O)(=O)c2nc(C)oc2NCc2ccccc2)cc1	CTSL1 counter 35 (no result: Arrestin-AP2 inh)
Clc1ccc(CONc2ncnc3nonc23)c(Cl)c1	CTSL1 counter 18
CCOCCCNC(=O)CCS(=O)(=O)Cc1ccc(C)cc1	none (no result: Lipid droplet)
CCOC(=O)/C=C/C(=O)Nc1cccc([N+](=O)[O-])c1	CTSL1 counter 18
COc1cc(/C=C/C(=O)OC(C)C(=O)Nc2ccc(Cl)cn2)ccc1OC(F)F (stereo not drawn)	none (no result: Lipid droplet, CTSL1 counter, p-CIP stab down)
COc1cc2ncnc(Nc3cccc(Cl)c3)c2cc1OC	Lipid droplet 65 (no result: CTSL1 counter, Arrestin-AP2 inh)
O=C(COC(=O)COc1ccc(Cl)cc1)NCCCc1ccccc1	none (no result: Lipid droplet, CTSL1 counter, p-CIP stab down)
COc1ccc(NC(=O)C(=O)NNC(=O)c2cccs2)cc1	CTSL1 counter 19
N#Cc1nc(COc2ccc(-c3ccccc3)cc2)oc1NCCCN1CCOCC1	Arrestin-AP2 inh 83 (no result: Lipid droplet)
CC(=O)Nc1ccc(C(=O)OCc2ccc(F)cc2Cl)cc1	none
CC(=O)Nc1c(O)nc(SCC(=O)N2CCCCC2)[nH]c1=O	none (no result: Lipid droplet, CTSL1 counter, p-CIP stab down)
O=C(N/C(=C/c1ccc([N+](=O)[O-])cc1)C(=O)N1CCCC1)c1ccccc1	none
COc1ccccc1NC(=O)CSc1ccc2nnc(-c3ccc(C)cc3)n2n1	none
O=C(CCl)N(CCc1ccccc1)CCc1ccccc1	CTSL1 counter 39
